# M1 PAM: human CHRM1 positive allosteric modulation; CHO-K1 hM1, Fluo-8 calcium fluorescence, ACh EC20; 0% = ACh EC20, 100% = maximal ACh; P11229; 360,000 compounds, 0.088% hits; activation, % at 3 µM; AID 588819; in the data active means activation above about 19%, passing the limit was not always enough
# Target sequence (P11229 whole entry, looked up): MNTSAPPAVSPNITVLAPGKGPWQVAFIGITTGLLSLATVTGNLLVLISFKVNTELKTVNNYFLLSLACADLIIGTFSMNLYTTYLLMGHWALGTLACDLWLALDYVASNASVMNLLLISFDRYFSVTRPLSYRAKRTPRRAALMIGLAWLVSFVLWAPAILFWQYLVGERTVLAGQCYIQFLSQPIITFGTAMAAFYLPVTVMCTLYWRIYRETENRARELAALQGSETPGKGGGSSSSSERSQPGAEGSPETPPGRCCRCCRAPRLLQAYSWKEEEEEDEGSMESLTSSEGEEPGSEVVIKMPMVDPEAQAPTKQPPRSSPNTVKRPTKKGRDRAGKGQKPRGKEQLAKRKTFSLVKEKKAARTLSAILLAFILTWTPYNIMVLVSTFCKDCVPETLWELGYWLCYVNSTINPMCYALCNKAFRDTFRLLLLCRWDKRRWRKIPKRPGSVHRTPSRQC
# TAAR1 antagonist: antagonists of human TAAR1; 360,000 compounds, 1.5% hits; Q96RJ0; CHO RD-HGA16 TAAR1, Fluo-8 calcium fluorescence, antagonist; AID 624466; inhibition, % at 3 µM;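 active means inhibition above a per-plate cutoff, the mean inhibition of test compounds on that plate plus 3 SD, cut at about 49% in these data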;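 further: 0% = DMSO plus EC80 beta-PEA response and 100% = DMSO alone without agonist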
#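 Material: CHO RD-HGA16 cells bearing hTAAR1; compound dosing: one-point dosing, 3 µM nominal final; schedule: dye loading 75 min at 37 °C, then 30 min room temperature; measured by: calcium fluorescence with Fluo-8; control set: vehicle and agonist controls; replication: n of 1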
# M1 antag: human CHRM1 antagonism; P11229; CHO-K1 hM1, Fluo-8 calcium fluorescence, ACh EC80 antagonist; inhibition, % at 3 µM; 360,000 compounds, 1.3% hits;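 active means percent inhibition above its own plate's cutoff, namely the mean of that plate's compound wells plus 3 SD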;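 further: peak over basal fluorescence ratio during 140 s after agonist addition; 0% = ACh EC80 plus DMSO and 100% = DMSO alone without agonist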
# CHRM1 agonist: human M1 muscarinic receptor agonism | P11229 | CHO-K1 hM1, Fluo-8 calcium fluorescence, agonist mode; 0% DMSO, 100% acetylcholine EC100 | activation, % at 3 µM | 360,000 compounds, 0.33% hits | AID 588814;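 active means activation above the run's mean compound activation plus 3 SD, cut at about 16% in these data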;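 further: peak over basal fluorescence ratio within a 140 s kinetic read after compound addition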
# TAAR1 agonist: human TAAR1 agonism. activation, % at 3 µM. Q96RJ0. 360,000 compounds, 0.99% hits. CHO RD-HGA16 TAAR1, Fluo-8 calcium fluorescence; vehicle wells 0%, saturating PEA agonist 100%;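 active means activation above the mean activation of all test compounds in the run plus 3 SD, cut at about 38% in these data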
#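 Signal – calcium-sensitive Fluo-8 signal, excitation 470-495, emission 515-575 nm · System – RD-HGA16 (CHO) cells co-expressing Gα16 and hTAAR1 · Incubation – 17-24 h seeding, 75 min 37 °C dye, 30 min RT · Compound dosing – 3 µM single concentration · Repeats – no replicates (n 1)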
# TAAR1 nonsel count: nonselective antagonist in TAAR1 antagonist counter-screen | inhibition, % at 3 µM | 2,400 compounds, 77% hits | counterscreen cell line, calcium fluorescence, antagonist mode | shares compounds with TAAR1 antagonist; in the data active means inhibition above about 22%;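 further: CHO-Ga16 host cells stimulated with ATP at an EC80 level; 0% = agonist EC80 plus vehicle and 100% = vehicle without agonist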
# TAAR1 ant conf: human TAAR1 antagonism, confirmed. shares compounds with TAAR1 antagonist. TAAR1-expressing cells, fluorescence antagonist read-out. inhibition, % at 3 µM. 2,400 compounds, 40% hits; in the data active means inhibition above about 49%;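 further: CHO-Ga16 host cells challenged with agonist PEA near its EC80; 0% = agonist at EC80 plus vehicle and 100% = vehicle with no agonist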
# Ga16 ag counter: counter-screen for TAAR1 antagonists: nonselective Ga16 agonists; shares compounds with TAAR1 antagonist; Ga16-expressing cells, calcium fluorescence, agonist counterscreen; activation, % at 3 µM; 2,400 compounds, 18% hits; AID 651953; in the data active means activation above about 12%;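 further: 0% = vehicle wells and 100% = saturating stimulus response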
# TAAR1 ag count: TAAR1 agonism, antagonist counter-screen; AID 651955; activation, % at 3 µM; shares compounds with TAAR1 antagonist; hTAAR1 cell line, fluorescence activation, agonist mode; 2,400 compounds, 2% hits; in the data active means activation above about 37%;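 further: CHO cells stably expressing TAAR1 with calcium dye readout; 0% = DMSO vehicle and 100% = full agonist response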
# * hit, by the source's call; . = no result given. Compounds with a hit are over-represented: about 3.4% of the library has one in this group of screens.
SMILES,M1 PAM,TAAR1 antagonist,M1 antag,CHRM1 agonist,TAAR1 agonist,TAAR1 nonsel count,TAAR1 ant conf,Ga16 ag counter,TAAR1 ag count
CC(C)C(=O)N1CCN(c2ccc(NC(=O)COc3ccccc3[N+](=O)[O-])cc2)CC1,-26.1,72.8*,36.6*,3.8,31.3,55.3*,76.0*,19.9*,20.6
COc1cc(-c2cc(C(=O)Nc3ccncc3)c3ccccc3n2)cc(OC)c1OC,-12.3,61.1*,26.4,-1.7,23.4,27.9*,48.5,7.8,6.4
COc1cc(-c2cc(C(=O)Nc3ccc(N4CCOCC4)cc3)c3ccccc3n2)cc(OC)c1OC,1.4,72.2*,11.6,1.1,12.5,31.6*,50.7*,6.8,6.0
COc1ccc2nc(C)cc(Nc3ccc(C)cc3)c2c1,3.2,-30.6,-4.1,-7.8,3.7,.,.,.,.
Brc1ccc(CSc2ccc3nnc(-c4cccnc4)n3n2)cc1,-6.5,59.9*,17.0,-3.5,7.1,25.0*,38.7,8.8,13.1
O=C(Cc1ccccc1F)Nc1nc(-c2ccc(F)cc2)cs1,-21.4,73.9*,22.6,-4.7,4.9,30.0*,59.4*,8.7,13.7
COc1ccc(S(=O)(=O)N2C[C@@H](O)COC[C@@H]3O[C@H](CC(=O)NCCCN4CCOCC4)CC[C@H]32)cc1,.,-3.4,.,.,1.4,.,.,.,.
CC(C)(C)N1C(=O)c2ccccc2NC(=O)C1C(=O)NCCc1ccccc1F (stereo unspecified),.,-17.6,.,.,2.4,.,.,.,.
CS(=O)(=O)N1CCN(c2ccc(NC(=O)COc3ccccc3[N+](=O)[O-])cc2)CC1,10.1,63.3*,-15.0,0.1,19.5,27.6*,42.4,11.8*,10.7
CC1CCCC(C)N1C(=O)CSc1nnc(COc2ccc(F)cc2)o1 (stereo unspecified),-10.1,15.3,-0.3,-9.4,1.0,.,.,.,.
[O-][n+]1ccccc1C(O)CSc1ccccc1 (stereo unspecified),.,-4.5,.,.,0.1,.,.,.,.
O=C1COc2ccc(C(=O)COC(=O)CCSc3ccc(Cl)cc3)cc2N1,0.4,56.4*,-5.0,-6.1,13.7,36.6*,33.4,9.9,3.7
Nc1c2c(nc3c1CCCC3)CCCC2 (tested in a mixture with another compound),5.6,-17.2,-4.4,-9.9,8.8,.,.,.,.
O=C(c1ccc([N+](=O)[O-])cc1)N1CCc2ccccc2C1,-7.6,6.6,-0.2,-5.6,-0.4,.,.,.,.
CC(C)n1c(=O)c2ccccc2n1S(C)(=O)=O,.,-10.2,.,.,1.7,.,.,.,.
O=C(Nc1ccc(O)cc1)c1ccc2c(c1)C(=O)N(Cc1ccccc1)C2=O,-8.3,63.5*,12.4,9.0,27.7,21.9*,43.0,13.9*,23.1
COC(=O)c1cc2c(c3c4cc(F)ccc4n(C(=O)c4ccccc4)c13)C(=O)N(C1CCCCC1)C2,.,-0.5,.,.,0.3,.,.,.,.
COc1ccc(NC(=S)NC(=O)Cc2ccccc2)cc1,5.3,-7.0,-9.6,-1.2,14.3,.,.,.,.
CC(C)(C)OC(=O)NCCCC[C@H](NC(=O)c1nc[nH]c1C(=O)NCC(=O)OCc1ccccc1)C(=O)OC(C)(C)C,-3.9,54.9*,10.9,-2.9,8.2,23.3*,29.2,1.4,-1.4
O=c1oc(Nc2cccc(F)c2)nc2ccccc12,0.9,-13.4,-2.9,-2.9,8.4,.,.,.,.
Nc1sc(-c2ccccc2)cc1C(=O)N1CCNCC1,.,-5.7,.,.,0.5,.,.,.,.
Cc1ccsc1CCNC(=O)C1CCC(=O)N(CCc2cccc(F)c2)C1 (stereo unspecified),5.1,-13.2,-7.3,-2.2,9.3,.,.,.,.
C=C1[C@@H](C)CN[C@@H]1CCO,.,-9.2,.,.,9.6,.,.,.,.
CCN1CCN(CCCNC(=O)C2CCN(c3nnc(-n4cccc4)s3)CC2)CC1,7.1,-8.1,-15.4,-4.9,3.1,.,.,.,.
COc1ccccc1N1CCN(C(=O)CCc2nnc3ccc(N4CCC(C)CC4)nn23)CC1,-6.4,53.2*,14.1,-1.3,7.0,21.7*,42.5,8.3,10.3
SMILES,M1 PAM,TAAR1 antagonist,M1 antag,CHRM1 agonist,TAAR1 agonist,TAAR1 nonsel count,TAAR1 ant conf,Ga16 ag counter,TAAR1 ag count
Cc1ccc(CN2C(=O)C(CC(C)C)Nc3ncnc(N4CCN(c5ccccc5)CC4)c32)cc1 (stereo unspecified),-6.6,32.8,13.9,-3.8,-0.4,.,.,.,.
CCN(CC)c1ncnc2c1cnn2Cc1ccc(Cl)cc1,-6.5,54.3*,13.1,-2.7,13.1,26.9*,39.9,7.4,7.6
NC(=O)c1cccc(Nc2nc(C(N)CCc3ccccc3)cs2)n1 (stereo unspecified),7.9,1.8,-14.8,-6.5,3.4,.,.,.,.
Cc1cccc(OCC(=O)NNC(=O)C2CCN(c3ncnc4sc(C)c(C)c34)CC2)c1,-16.4,75.0*,17.0,1.6,19.4,35.9*,51.6*,11.1,20.1
CN(C1CCCCC1)S(=O)(=O)c1ccc(NC(=O)c2ccc(Br)o2)cc1,-7.6,63.4*,-11.8,-3.0,14.8,22.7*,44.2,6.8,9.7
CCCN(CC(=O)Nc1ccccc1C)C(=O)C1CCN(c2ncnc3sc(C)c(C)c23)CC1,-12.2,60.4*,21.3,-3.7,9.9,30.9*,51.2*,6.6,4.8
COC(=O)c1cccc(NC(=O)c2ccc3c(c2)C(=O)N(C(C)(C)C)C3=O)c1,9.2,64.8*,-12.0,-1.7,11.2,37.8*,63.2*,9.3,6.3
Cc1ccc(CSc2ccc3nnc(-c4ccccn4)n3n2)cc1,-5.6,60.9*,15.8,0.7,1.9,24.6*,34.7,5.7,6.0
O=C(C(=O)N1CCN(C(=O)c2cccs2)CC1)c1cccc(C(F)(F)F)c1,.,-16.4,.,.,1.1,.,.,.,.
CC(/C=C1\SC(=Nc2cccnc2)NC1=O)=C\c1ccccc1,-0.1,62.0*,13.9,0.8,5.4,29.0*,55.5*,7.0,6.8
COc1ccc(-c2[nH]c3ccccc3c2SCCNC(=O)c2ccccc2)cc1,-10.0,70.2*,9.2,-6.1,1.8,23.0*,41.2,4.6,5.2

# Screening results as filed in PubChem BioAssay.
